Experiments:
[1] = Resistance index, ratio of IC50 for chloroquine-resistant asexual blood stage of Plasmodium falciparum K1 infected in human RBC to IC50 for chloroquine-sensitive asexual blood stage of Plasmodium falciparum NF54 infected in human RBC; assay type: functional
[2] = system: Plasmodium falciparum; assay: (§1) Antiplasmodial activity against chloroquine-sensitive asexual blood stage of Plasmodium falciparum NF54 infected in human RBC assessed as reduction in [3H]hypoxanthine incorporation preincubated for 48 hrs followed by [3H]hypoxanthine addition measured after 24 hrs by liquid scintillation counting method; assay type: functional, organism-based
How it was run: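 Asexual blood-stage P. falciparum NF54 assay, run as a modified [3H]-hypoxanthine incorporation assay. Values are the mean of n ≥ 2 assays; determinations differing more than 3-fold were excluded. Chloroquine and artesunate served as controls.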

[3] = system: Plasmodium falciparum; assay: as §1, with “chloroquine-resistant” for “chloroquine-sensitive”, “K1” for “NF54”; assay type: functional, organism-based
How it was run: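 Asexual blood-stage P. falciparum K1 (multidrug resistant) screened by modified [3H]-hypoxanthine incorporation assay; IC50 as mean of n ≥ 2 assays, replicates differing above 3-fold excluded; chloroquine and artesunate controls.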

[4] = system: Hemozoin; assay: Inhibition of beta hematin formation after 5 hrs by NP40 detergent-based assay
[5] = system: Plasmodium falciparum; assay: Antiplasmodial activity against chloroquine-sensitive final late stage of Plasmodium falciparum NF54-Mal8p1.16-GFP-Luc gametocytes after 24 hrs by BacTiter-Glo assay; assay type: functional, organism-based; conditions: NF54, 24 h
How it was run: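 Late-stage PfNF54 gametocytes produced in vitro; gametocytocidal IC50 via luciferase reporter and ATP bioluminescence platforms; n=3 independent biological replicates in technical triplicates, ± S.E.M.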

[6] = target: T1, hERG (KCNH2) (Homo sapiens, UniProt Q12809); assay: Inhibition of human ERG expressed in CHO cells assessed as reduction in peak channel current at 10 uM by IonWork patch-clamp electrophysiology method relative to control; assay type: cell-based; conditions: CHO cells expressing human ERG
T1 sequence (Q12809 whole entry): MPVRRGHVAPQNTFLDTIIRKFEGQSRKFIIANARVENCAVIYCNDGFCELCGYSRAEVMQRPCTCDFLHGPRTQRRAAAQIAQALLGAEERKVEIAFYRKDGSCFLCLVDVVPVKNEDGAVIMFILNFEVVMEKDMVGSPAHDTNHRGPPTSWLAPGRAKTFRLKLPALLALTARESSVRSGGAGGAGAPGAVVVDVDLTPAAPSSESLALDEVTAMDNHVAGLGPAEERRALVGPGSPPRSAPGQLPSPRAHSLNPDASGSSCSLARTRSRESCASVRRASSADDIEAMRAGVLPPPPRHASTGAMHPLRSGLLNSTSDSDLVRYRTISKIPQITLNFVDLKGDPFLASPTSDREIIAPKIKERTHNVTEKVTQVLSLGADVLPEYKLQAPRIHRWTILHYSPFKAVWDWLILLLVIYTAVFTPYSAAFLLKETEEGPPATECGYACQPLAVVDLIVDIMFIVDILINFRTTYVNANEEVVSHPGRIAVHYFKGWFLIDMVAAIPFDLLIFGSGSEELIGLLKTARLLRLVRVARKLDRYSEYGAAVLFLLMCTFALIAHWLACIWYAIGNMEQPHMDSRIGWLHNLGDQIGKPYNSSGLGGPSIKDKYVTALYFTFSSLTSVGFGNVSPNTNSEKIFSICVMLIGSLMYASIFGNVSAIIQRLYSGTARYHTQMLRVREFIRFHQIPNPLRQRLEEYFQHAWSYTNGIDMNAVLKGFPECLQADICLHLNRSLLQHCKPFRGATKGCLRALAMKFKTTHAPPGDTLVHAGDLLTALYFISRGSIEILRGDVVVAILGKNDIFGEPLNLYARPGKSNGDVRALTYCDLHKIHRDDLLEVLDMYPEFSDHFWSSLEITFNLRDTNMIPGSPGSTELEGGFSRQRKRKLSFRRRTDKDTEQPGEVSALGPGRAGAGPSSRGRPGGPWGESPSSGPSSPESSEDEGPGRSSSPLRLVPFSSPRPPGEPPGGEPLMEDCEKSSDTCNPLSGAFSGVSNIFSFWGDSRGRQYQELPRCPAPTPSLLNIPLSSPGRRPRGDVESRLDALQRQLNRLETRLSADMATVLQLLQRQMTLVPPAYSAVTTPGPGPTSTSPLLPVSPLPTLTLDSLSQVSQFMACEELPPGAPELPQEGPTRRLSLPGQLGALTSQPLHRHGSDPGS
How it was run: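 hERG potassium channel profiled by IonWorks patch-clamp electrophysiology, with 10 μM as the highest concentration tested. Values are the mean of 3 results from experiments run as biological and technical triplicates.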

[7] = target: T1, hERG (KCNH2); assay: Inhibition of human ERG expressed in CHO cells assessed as reduction in peak channel current at 0.3 uM by IonWork patch-clamp electrophysiology method relative to control; assay type: cell-based; conditions: CHO cells expressing human ERG
[8] = system: CHO; assay: Cytotoxicity against CHO cells after 48 hrs by MTT assay; assay type: cell-based; conditions: Cricetulus griseus
[9] = Selectivity index, ratio of IC50 for CHO cells to IC50 for chloroquine-sensitive asexual blood stage of Plasmodium falciparum NF54 infected in human RBC; assay type: toxicity; conditions: Chinese hamster, read-out: Ratio IC50
How it was run: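 Selectivity index taken as the ratio of the CHO-cell IC50 to the P. falciparum NF54 IC50.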

[10] = system: Plasmodium berghei; assay: Antimalarial activity against liver stage form of luciferase transfected Plasmodium berghei sporozoites infected in human HuH7 cells preincubated with host cells for 1 hr followed by plasmodial infection and measured after 48 hrs by bioluminescence method; assay type: functional, organism-based; conditions: Huh-7
[11] = target: Voltage-gated inwardly rectifying potassium channel KCNH2 (Homo sapiens, UniProt Q12809); assay: Inhibition of human ERG expressed in CHO cells assessed as reduction in peak channel current by IonWork patch-clamp electrophysiology method; assay type: cell-based
Voltage-gated inwardly rectifying potassium channel KCNH2, sequence (Q12809 whole entry): as above

N#Cc1c(C(F)(F)F)cc(NS(=O)(=O)c2ccc(OC(F)(F)F)cc2)n2c1nc1cc(Cl)c(Cl)cc12
Ratio IC50 [1]: 0.87 | IC50 [2]: 6730 nM | IC50 [3]: 5850 nM | IC50 [4]: 78000 nM

N#Cc1c(C(F)(F)F)cc(Nc2ccccc2)n2c1nc1ccccc12
IC50 [2]: > 2830 nM

N#Cc1c(C(F)(F)F)cc(NCc2cccs2)n2c1nc1cc(Cl)c(Cl)cc12
IC50 [5]: 1670 nM | inhibition at 10 µM [6]: < 40% | Ratio IC50 [1]: 0.45 | inhibition at 0.3 µM [7]: 6.13% | IC50 [2]: 310 nM | IC50 [8]: 8480 nM | IC50 [3]: 140 nM | selectivity ratio [9]: 27 | IC50 [10]: 140 nM | IC50 [11]: > 10000 nM

COC(=O)c1ccc(Nc2cc(C(F)(F)F)c(C#N)c3nc4ccccc4n23)cc1
IC50 [2]: 1590 nM

N#Cc1c(C(F)(F)F)cc(NCc2ccc(OC(F)(F)F)cc2)n2c1nc1ccccc12
Ratio IC50 [1]: 0.91 | IC50 [2]: 920 nM | IC50 [8]: > 222000 nM | IC50 [3]: 840 nM | selectivity ratio [9]: > 241 | IC50 [10]: 480 nM

CCCOc1ccc(Nc2cc(C(F)(F)F)c(C#N)c3nc4ccccc4n23)cc1
IC50 [2]: 1160 nM

N#Cc1c(C(F)(F)F)cc(N2CCNCC2)n2c1nc1ccccc12
IC50 [2]: 10000 nM

COc1ccc(Nc2cc(C(F)(F)F)c(C#N)c3nc4ccccc4n23)cc1
IC50 [2]: 2260 nM

COC(=O)c1c(C(F)(F)F)cc(Nc2ccc(OC(F)(F)F)cc2)n2c1nc1ccccc12
IC50 [2]: 5520 nM

CN(C)c1ccc2nc3ccc(N(C)C)cc3[s+]c2c1 [METHYLENE BLUE ANHYDROUS]
IC50 [5]: 900 nM

N#Cc1c(C(F)(F)F)cc(Nc2ccccc2OC(F)(F)F)n2c1nc1ccccc12
Ratio IC50 [1]: 0.71 | IC50 [2]: 870 nM | IC50 [3]: 620 nM

COc1ccc(CNc2cc(C(F)(F)F)c(C#N)c3nc4ccccc4n23)cc1
IC50 [2]: 3180 nM

N#Cc1c(C(F)(F)F)cc(NS(=O)(=O)c2ccccn2)n2c1nc1cc(Cl)c(Cl)cc12
IC50 [2]: > 6000 nM | IC50 [4]: > 100000 nM

CNC(=O)c1ccc(CNc2cc(C(F)(F)F)c(C#N)c3nc4ccccc4n23)cc1
IC50 [2]: > 2360 nM

N#Cc1c(C(F)(F)F)cc(NCc2ccc(F)cc2)n2c1nc1cc(Cl)cc(Cl)c12
IC50 [5]: 740 nM | IC50 [2]: 310 nM | IC50 [8]: 1660 nM | IC50 [3]: 210 nM

N#Cc1ccc(Nc2cc(C(F)(F)F)c(C#N)c3nc4ccccc4n23)cc1
IC50 [2]: 2360 nM

N#Cc1c(C(F)(F)F)cc(Nc2ccnc(F)c2)n2c1nc1ccccc12
IC50 [2]: > 2520 nM

C[C@H]1[C@H](OC(=O)CCC(=O)O)O[C@@H]2O[C@@]3(C)CC[C@H]4[C@H](C)CC[C@@H]1[C@@]24OO3 [ARTESUNATE]
IC50 [2]: 4 nM | IC50 [3]: 3 nM

N#Cc1c(C(F)(F)F)cc(NCc2ccncc2)n2c1nc1ccccc12
IC50 [2]: > 2720 nM

N#Cc1c(C(F)(F)F)cc(Nc2ccc(OC(F)(F)F)cc2)n2c1nc1cc(Cl)c(Cl)cc12
IC50 [2]: > 1970 nM | IC50 [4]: 32000 nM

NC(=O)c1c(C(F)(F)F)cc(NCc2ccccn2)n2c1nc1ccccc12
IC50 [2]: > 10000 nM | IC50 [3]: > 10000 nM

N#Cc1ccc(S(=O)(=O)Nc2cc(C(F)(F)F)c(C#N)c3nc4cc(Cl)c(Cl)cc4n23)cc1
IC50 [2]: 5640 nM

N#Cc1c(C(F)(F)F)cc(Nc2cccc(OC(F)(F)F)c2)n2c1nc1ccccc12
Ratio IC50 [1]: 0.58 | IC50 [2]: 390 nM | IC50 [3]: 230 nM

Cc1csc(Nc2cc(C(F)(F)F)c(C#N)c3nc4ccccc4n23)n1
IC50 [2]: > 2820 nM

CN(C)c1ccc(Nc2cc(C(F)(F)F)c(C#N)c3nc4ccccc4n23)cc1
IC50 [2]: 5620 nM

N#Cc1c(C(F)(F)F)cc(NCc2ncccn2)n2c1nc1ccccc12
IC50 [2]: 4800 nM

N#Cc1c(C(F)(F)F)cc(Nc2cnccn2)n2c1nc1ccccc12
IC50 [2]: 4420 nM

CC(C)c1ccc(Nc2cc(C(F)(F)F)c(C#N)c3nc4ccccc4n23)cc1
IC50 [2]: 1010 nM

N#Cc1c(C(F)(F)F)cc(NCc2ccc(S(N)(=O)=O)cc2)n2c1nc1ccccc12
IC50 [2]: 10200 nM

— ChEMBL document CHEMBL4371072, “Structure-Activity Relationship Studies and Plasmodium Life Cycle Profiling Identifies Pan-Active N-Aryl-3-trifluoromethyl Pyrido[1,2- a]benzimidazoles Which Are Efficacious in an in Vivo Mouse Model of Malaria” (J Med Chem, 2019)
